# How the values were obtained:
# [1] = Half life in Swiss Webster mouse at 4.9 mg/kg, iv by HPLC-MS/MS analysis; assay type: ADME, organism-based; parameters: dose 4.9 mg/kg, route intravenous; conditions: in vivo
# Summary of the method: (§1)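 Male Swiss Webster mice, n = 3 per time point. For i.v., the compound was dissolved in sterile water, diluted 1:1 with 2× saline, and given as a tail-vein bolus over ~10–20 s. For p.o., it was given by gavage in sterile water. Dose volume was 5 ml/kg. Terminal plasma was taken from 5 min to 72 h and measured by HPLC-MS/MS (calibration 2.5–10,000 nM). Parameters came from noncompartmental analysis.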
# [2] = Cmax in Swiss Webster mouse at 131 mg/kg, po by HPLC-MS/MS analysis; assay type: ADME, organism-based; parameters: dose 131 mg/kg, route oral; conditions: in vivo; summary of the method: as §1
# Mus musculus [3] = assay: Volume of distribution in Swiss Webster mouse at 16.5 mg/kg, po by HPLC-MS/MS analysis; assay type: ADME, organism-based; parameters: dose 16.5 mg/kg, route oral; conditions: in vivo
# Summary of the method: (§2)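 Male Swiss Webster mice (n = 3 per time point) got a single oral gavage dose in sterile water, 5 ml/kg. The 5 mM formulation was a clear solution; the 20 and 40 mM formulations were gelatinous. Terminal blood was collected from 5 min to 72 h postdose, and plasma was analysed by HPLC-MS/MS. Volume of distribution came from noncompartmental analysis.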
# [4] = Cmax in Swiss Webster mouse at 4.9 mg/kg, iv by HPLC-MS/MS analysis; assay type: ADME, organism-based; parameters: dose 4.9 mg/kg, route intravenous; conditions: in vivo; summary of the method: as §1
# Mus musculus [5] = assay: Hepatotoxicity in BALB/c mouse assessed as ALT level in serum at 150 mg/kg/day, po administered for five days (Rvb= 36 U/L); assay type: toxicity, organism-based; parameters: route oral; conditions: in vivo
# Mus musculus [6] = assay: Volume of distribution in Swiss Webster mouse at 131 mg/kg, po by HPLC-MS/MS analysis; assay type: ADME, organism-based; parameters: dose 131 mg/kg, route oral; conditions: in vivo; summary of the method: as §2
# Mus musculus [7] = assay: AUC (0 to infinity) in Swiss Webster mouse at 66 mg/kg, po by HPLC-MS/MS analysis; assay type: ADME, organism-based, Plasma; parameters: time infinity, dose 66 mg/kg, route oral; conditions: in vivo; summary of the method: as §1
# Mus musculus [8] = assay: Toxicity in BALB/c mouse assessed as ataxia at 100 mg/kg/day, ip after second dose; assay type: organism-based; parameters: route intraperitoneal; conditions: in vivo
# Mus musculus [9] = assay: Toxicity in BALB/c mouse assessed as decrease in liver weight at 150 mg/kg/day, po administered for five days; assay type: organism-based; parameters: route oral; conditions: in vivo
# Summary of the method: (§3)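 Female BALB/c mice (n = 5 per dose), dosed once daily for 5 consecutive days p.o. (20 ml/kg) or i.v. (10 ml/kg) with compound in sterile water, prepared fresh daily under yellow light. Vehicle controls n = 5 per route. Clinical observations, body weights, serum chemistry and hematology on day 6 before necropsy; histopathology of formalin-fixed tissues. Chemistry analysed by one-way ANOVA with Dunnett's posttest.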
# [10] = Induction of mutagenicity in Salmonella serovar Typhimurium TA 98 assessed as number of revertant colonies at 10 ug by Ames assay in presence of Aroclor 1254-induced rat liver S9 metabolic activation system; assay type: toxicity, subcellular, Salmonella enterica subsp. enterica serovar Typhimurium
# Summary of the method: (§4)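 Ames plate incorporation with S. Typhimurium TA98 and TA100, with or without Aroclor 1254-induced rat liver S9 (10% vol/vol). Compound was dissolved in sterile water and serially diluted to 1–500 μg/plate. Positive controls were 2-nitrofluorene and sodium azide without S9, and 2-aminoanthracene with S9; sterile water and DMSO served as vehicles. Revertant colonies and background lawn were scored. A mutagen was defined as a mean revertant count at least 2-fold over solvent control. Single experiment.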
# Mus musculus [11] = assay: Toxicity in BALB/c mouse at 100 mg/kg/day, po administered for five days; assay type: organism-based; parameters: route oral; conditions: in vivo
# Summary of the method: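 Five-day repeat-dose study in female BALB/c mice (n = 5 per dose level): oral dosing once daily for five consecutive days in sterile water prepared fresh daily under yellow light, 20 ml/kg. Vehicle controls received sterile water only. Clinical observations and body weights were recorded, with blood for hematology and serum chemistry taken on day 6 before necropsy. A veterinary pathologist examined formalin-fixed tissues.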
# [12] = Induction of mutagenicity in Salmonella serovar Typhimurium TA 98 assessed as number of revertant colonies at 50 ug by Ames assay in presence of Aroclor 1254-induced rat liver S9 metabolic activation system; assay type: toxicity, subcellular, Salmonella enterica subsp. enterica serovar Typhimurium
# Summary of the method: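 Plate incorporation test, S. Typhimurium TA98 (and TA100), with or without Aroclor 1254-induced rat liver S9 (10% vol/vol). Compound dissolved in sterile water, serially diluted to 1–1,000 or 1–500 μg/plate. Positive controls: 2-nitrofluorene and sodium azide without S9, 2-aminoanthracene with S9; water and DMSO vehicle controls. Revertant colonies and background lawn scored; mutagen if mean revertants ≥2-fold solvent control. Single experiment.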
# Mus musculus [13] = assay: Renal toxicity in BALB/c mouse assessed as blood urea nitrogen level in serum at 150 mg/kg/day, po administered for five days (Rvb= 29 mg/dl); assay type: organism-based; parameters: route oral; conditions: in vivo; summary of the method: as §3
# Leishmania donovani [14] = assay: Antileishmanial activity against Leishmania donovani WR378 infected in golden Syrian hamster assessed as reduction in bone marrow parasitemia at 50 mg/kg/day, po administered for five days; assay type: functional; conditions: 120 h
# Summary of the method: (§5)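 11-day golden hamster VL model adapted from an 8-day method, using L. donovani WR378 metacyclic promastigotes. Dosing was oral, once daily for 5 days. Animals were euthanized on day 11 post-infection. Liver, spleen and femoral bone marrow (flushed with Schneider's medium) were harvested.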
# [15] = Induction of mutagenicity in Salmonella serovar Typhimurium TA 98 assessed as number of revertant colonies at 10 ug by Ames assay; assay type: toxicity, Salmonella enterica subsp. enterica serovar Typhimurium; conditions: in vivo; summary of the method: as §4
# Mus musculus [16] = assay: Toxicity in BALB/c mouse assessed as occurrence of tremor at 50 mg/kg, iv; assay type: organism-based; parameters: dose 50 mg/kg, route intravenous; conditions: in vivo
# Summary of the method: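 Single-dose escalation: female BALB/c mice (n = 1 per dose level) given one i.v. dose in sterile water (10 ml/kg), 5–50 mg/kg, observed for 2 days.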
# [17] = Drug level in Swiss Webster mouse kidney at 5 mg/kg, iv after 2 hrs by HPLC/UV analysis; conditions: read-out: Drug uptake
# [18] = Clearance in Swiss Webster mouse at 5 mg/kg, iv by HPLC-MS/MS analysis; assay type: ADME, organism-based; parameters: dose 5 mg/kg, route intravenous; conditions: in vivo; summary of the method: as §1
# [19] = Cmax in Swiss Webster mouse at 70 mg/kg, po by HPLC-MS/MS analysis; assay type: ADME, organism-based; parameters: dose 70 mg/kg, route oral; conditions: in vivo; summary of the method: as §1
# Leishmania donovani [20] = assay: Antileishmanial activity against Leishmania donovani WR378 infected in golden Syrian hamster assessed as reduction in spleen parasitemia at 30 mg/kg/day, po administered for five days; assay type: functional; conditions: 120 h; summary of the method: as §5
# [21] = Induction of mutagenicity in Salmonella serovar Typhimurium TA 100 assessed as number of revertant colonies at 500 ug by Ames assay; assay type: toxicity, Salmonella enterica subsp. enterica serovar Typhimurium; conditions: in vivo; summary of the method: as §4
# [22] = Half life in Swiss Webster mouse at 70 mg/kg, po by HPLC-MS/MS analysis; assay type: ADME, organism-based; parameters: dose 70 mg/kg, route oral; conditions: in vivo; summary of the method: as §1
# Leishmania donovani [23] = assay: Antileishmanial activity against Leishmania donovani WR378 infected in golden Syrian hamster assessed as reduction in liver parasitemia at 100 mg/kg/day, po administered for five days; assay type: functional; conditions: 120 h; summary of the method: as §5
# [24] = Drug level in Swiss Webster mouse liver at 70 mg/kg, po after 2 hrs by HPLC/UV analysis; conditions: read-out: Drug uptake
# [25] = AUC (0 to infinity) in Swiss Webster mouse at 5 mg/kg, iv by HPLC-MS/MS analysis; assay type: ADME, organism-based; parameters: time infinity, dose 5 mg/kg, route intravenous; conditions: plasma; summary of the method: as §1
# [26] = Induction of mutagenicity in Salmonella serovar Typhimurium TA 100 assessed as number of revertant colonies at 1 ug by Ames assay in presence of Aroclor 1254-induced rat liver S9 metabolic activation system; assay type: toxicity, subcellular, Salmonella enterica subsp. enterica serovar Typhimurium; summary of the method: as §4
smiles,measurement,setting,value
CCOc1cc(NC(=N)c2ccccn2)ccc1-c1ccc(-c2ccc(NC(=N)c3ccccn3)cc2OCC)o1,half-life,[1],18 h
same,Cmax,[2],1.68 µM
same,Vd,Mus musculus [3],57 L/kg
same,Cmax,[4],4.24 µM
same,Activity,Mus musculus [5],220 U/L
same,Vd,Mus musculus [6],76 L/kg
same,AUC,Mus musculus [7],5.6 µM·h
same,Activity,Mus musculus [8],Toxic
same,Activity,Mus musculus [9],Toxic
CC(C)Oc1cc(NC(=N)c2ccccn2)ccc1-c1ccc(-c2ccc(NC(=N)c3ccccn3)cc2OC(C)C)o1,Activity,[10],38
same,Activity,Mus musculus [11],Non-toxic
same,Activity,[12],39
same,Activity,Mus musculus [13],29 U/L
same,inhibition in vivo at 50 mg/kg/day,Leishmania donovani [14],70%
same,Activity,[15],29
same,Activity,Mus musculus [16],Toxic
same,concentration at 2 h,[17],12.7 µM
same,clearance,[18],13.1 mL/min/kg
same,Cmax,[19],1.76 µM
same,inhibition in vivo at 30 mg/kg/day,Leishmania donovani [20],67%
same,Activity,[21],Toxic
same,half-life,[22],48 h
same,inhibition in vivo at 100 mg/kg/day,Leishmania donovani [23],89%
same,concentration at 2 h,[24],45.8 µM
same,AUC(0-inf),[25],9.53 µM·h
same,Activity,[26],159

# Source: ChEMBL document CHEMBL1275590, “Novel arylimidamides for treatment of visceral leishmaniasis” (Antimicrob Agents Chemother, 2010)
